E coli WT inh – blocks growth of wild type E. coli BW25113. inhibition, % at 10 µM. E. coli BW25113 growth inhibition, OD600. 0.05% of 20,000 active; in the data active means inhibition above about 40%;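 further: bacteria exposed to compound for 20 hours at 37 °C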
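Assay system: Bacterial strain in a whole-cell growth screen | Amount: Inoculum from a 1:1000 dilution of a 1.5 h subculture | Detection: Absorbance at 615 nm as a measure of bacterial growth | Timing: 20 h exposure, 37 °C | Buffer or medium: LB plus kanamycin 50 µg/mL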
Calls only; – = inactive. Not all results are given here.

SMILES	E coli WT inh
COc1ccc(N(C(=O)c2ccco2)S(=O)(=O)c2cc(OC)ccc2OC)cc1	–
COc1c(S(=O)(=O)n2nc(C)cc2C)ccc(Cl)c1Cl	–
Cc1cc(Nc2ccc(N3CCC(C)CC3)cc2)n2ncnc2n1	–
O=C1CC(C(=O)N2CCOCC2)C2(CCCC2)O1 (stereo not drawn)	–
Cc1cc(NS(=O)(=O)Cc2ccccc2)no1	–
O=C(C1CCCN(S(=O)(=O)c2cccnc2)C1)N1CCn2c1nc1ccccc12 (stereo not drawn)	–
CC1(C)NC(=O)N(CCCSc2ccc(Cl)cc2)C1=O	–
O=C(OCC(=O)N1CCC(Cc2ccccc2)CC1)c1ccc[nH]c1=O	–
Cc1cc2cc(CNC(=O)c3ccc4c(c3)OCO4)ccc2[nH]1	–
COC(=O)COc1ccc(S(=O)(=O)NCc2ccco2)cc1Cl	–
Nc1nc(N2CCN(C/C=C/c3ccccc3)CC2)nc2ccccc12	–
Cc1cc(C(F)(F)F)nc(SCC(=O)NC2CC3CCC2C3)n1 (stereo not drawn)	–
CCCCOC(=O)C1=C(C)Nc2ncnn2C1c1cccc(OC)c1OC (stereo not drawn)	–
CCOC(=O)CSc1nnc(Cn2nnc(-c3ccccc3)n2)n1C	–
Cc1cc(C)n(C(=O)C(C)N2C(=O)c3ccccc3C2=O)n1 (stereo not drawn)	–
CN(c1ccccc1)S(=O)(=O)c1ccc(C(=O)OCC(=O)N2CCOCC2)cc1	–
CCn1cc(C(C)NC(=O)COc2ccc(Cl)cc2C)c(C)n1 (stereo not drawn)	–
O=S(=O)(NCc1ccco1)N1CCOCC1	–
O=C(Nc1ccc(N2CCOCC2)c(F)c1)c1ccncc1	–
CC1(C)CC(C#N)(N2CCOCC2)CCO1 (stereo not drawn)	–
COC(=O)c1cc(OC)c(OC)cc1NC(=O)c1cc(C)on1	–
O=C(c1ccc(Cl)c(F)c1F)N1CCCC1	–
CCN1C(=O)N(CC)C2C1N(C(C)=O)C(=O)N2C(C)=O (stereo not drawn)	–
CN(C1CCCCC1)S(=O)(=O)Cc1ccccc1	–
CC1Cc2nc(SCC(=O)Nc3ccc4c(c3)OCO4)n(-c3ccc(F)cc3)c(=O)c2S1 (stereo not drawn)	–
SMILES	E coli WT inh
CCCCc1nc2ccccc2n2cc3c(=O)n(C)c(=O)n(C)c3c12	–
CCn1c2ccccc2c2cc(NC(=O)CCCN3C(=O)CCC3=O)ccc21	–
CCOC(=O)C(NC(=O)OC(C)C)(Nc1nccs1)C(F)(F)F (stereo not drawn)	–
CC(O)CN(Cc1cccc(Cl)c1)CC(C)O (stereo not drawn)	–
Cc1ccccc1N1CCN(c2ncnc3c2cnn3Cc2ccc(Cl)cc2)CC1	–
CCS(=O)(=O)c1nc2ccccc2n1Cc1ccccc1Cl	–
COCCn1c(C)cc(C(=O)CSc2nnc3scc(-c4ccc(Cl)cc4)n23)c1C	–
O=S(=O)(c1ccccc1)c1nc(-c2ccco2)oc1NCCCn1ccnc1	–
COC(=O)c1cn(C(=O)c2cccs2)c2ccccc12	–
Nc1nncn1C(=O)CCc1ccccc1	–
COc1ccc(N(CC(=O)N2c3ccccc3CC2C)S(=O)(=O)c2c(C)noc2C)cc1 (stereo not drawn)	–
O=C(Nc1cccc2cccc(NC(=O)c3ccco3)c12)c1ccco1	–
Cc1cc2c(c(=O)n1C)C(Cc1ccccc1)C(C#N)=C(N)O2 (stereo not drawn)	–
CC(=O)C1=C(N2CCCCC2)CCC1=O	–
COn1c(SCC(=O)N(C)C)nc2ccccc2c1=O	–
COc1ccc(C(C)(C)C)cc1NC(=O)Nc1ccc2c(c1)OCO2	–
COc1ccc2cc(S(=O)(=O)N3CCCCC3)ccc2c1S(=O)(=O)N1CCCCC1	–
CCOC(=O)c1cc2c(=O)n3cccc(C)c3nc2n(Cc2ccccc2Cl)c1=N	–
CCn1c(Cn2nnc(-c3ccccc3)n2)nnc1SCc1ccc(Cl)c(Cl)c1	–
CC1CCC(NC(=O)C2CCN(c3cnccn3)CC2)CC1 (stereo not drawn)	–
C=CCn1c(SCC(=O)Nc2ccc3c(c2)OCO3)nnc1-c1cc(Br)ccc1O	–
COC(=O)C1=C(CSc2nc3ccccc3o2)NC(=O)NC1c1cc(C)ccc1C (stereo not drawn)	–
O=C(c1ccco1)N1CCN(c2ncnc3c2oc2ccccc23)CC1	–
Cc1ccccc1CS(=O)(=O)CCC(=O)N1CCN(c2ccc(N3CCOCC3)nn2)CC1	–
COc1ccc(C2CNC(=O)C2)cc1OC1CCCC1 (stereo not drawn)	–
SMILES	E coli WT inh
CC(C)CCNC(=O)Cn1c(NCCC(C)C)nc2c1c(=O)n(C)c(=O)n2C	–
O=C(O)C1C2C=CC(C2)C1C(=O)Nc1ccc(C(=O)N2CCCCC2)cc1 (stereo not drawn)	–
COc1ccc(CCC(=O)N2CCc3ccccc32)cc1	–
CC(C)(C)c1csc(NC(=O)Cn2cnc3ccccc3c2=O)n1	–
COc1cccc(N2CCN(CC(=O)c3c[nH]c4ccc(OC)cc34)CC2C)c1 (stereo not drawn)	–
O=C(NC1CCCCC1)N(Cc1ccc(F)cc1)Cc1nc2ccccc2c(=O)[nH]1	–
COc1cc(S(=O)(=O)N2CCOCC2)ccc1NC(=O)COC(=O)c1ccccn1	–
N#CC1=C(N)OC2=C(C(=O)CCC2)C1CCc1ccccc1 (stereo not drawn)	–
O=C(Nc1ccc(S(=O)(=O)NC2CCCC2)cc1)c1cnccn1	–
O=C(O)CCC(=O)c1c[nH]c2ccccc12	–
COc1ccc(-c2noc(CCC(=O)Nc3nc4ccccc4s3)n2)cc1	–
Cn1ncc(C#N)c1NC(=O)c1nn2cccnc2c1Cl	–
Cc1c(C)[n+](=O)c2c(n1[O-])CCCCC2	–
CNc1nc(NC)nc(-n2c(C(F)(F)F)nc3ccccc32)n1	–
CCOC(=O)c1ccccc1NC1CC(=O)N(c2ccccc2C)C1=O (stereo not drawn)	–
O=C(NC(=O)c1ccccc1)NC1(C(F)(F)F)OCCO1	–

High-throughput results from PubChem.
